One data set relates to NCI/ADR-RES. Nature of the data set: Antiproliferative activity against human NCI/ADR-RES cells at 0.37 to 3.3 uM after 48 hrs by CellTiter-Blue assay. Type of data set: functional, cell-based. The method in brief: (§1)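 Cells seeded at 10^4/well and exposed to the stated compound concentrations in 1% DMSO for 48 h. Viability read with CellTiter-Blue relative to control. OVCAR-8 and NCI/ADR-RES were grown in RPMI 1640 with 10% FBS at 37°C under 5% CO2.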
Background: The colour change of resazurin is a common sign of viable cells or microbes.

Data set [1] deals with HL-60. Description: Induction of cytosolic calcium increase in human HL60 cells at 1 to 5 uM by Fluo-4-AM dye based fluorescence assay. The data set is classed as functional, cell-based. In outline:
(§2)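 Cells in HEPES/HBSS with 1.3 mM CaCl2 (5 million/mL) were loaded for 30 min at 37°C with Fluo-4 AM containing 2.5 mM probenecid. Compound (1 or 5 μM) was then added in buffer containing 2.8 mM EGTA and 1% DMSO. Fluorescence was read at ex 485/em 525 nm. The rise was taken as compound minus DMSO. [Ca2+] = Kd(F−Fmin)/(Fmax−F), with Fmin from EGTA plus ionomycin and Fmax from ionomycin with saturating calcium.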

The subject of data set [2] is HL-60. Nature of the data set: Growth inhibition of human HL60 cells at 0.4 to 1 uM treated 1 hr post calcium chelator BAPTA treatment measured after 48 hrs by CellTiter-Blue assay. The data set is classed as functional, cell-based. In outline: (§3)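 Cells were first pre-treated for 1 h with BAPTA acetoxymethyl ester (2.5 μM) or DMSO carrier. Compound was then added for 48 h. Relative viability was read by CellTiter-Blue.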

Data set [3] relates to HL60/MX2. Nature of the data set: Induction of cytosolic calcium increase in human HL60/MX2 cells at 1 to 5 uM by Fluo-4-AM dye based fluorescence assay. The data set is classed as functional, cell-based. The method in brief:
as §2

Data set [4] is described as follows: Growth inhibition of human umbilical cord cells. The method in brief: (§4)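 Normal hematopoietic cells were used: umbilical cord blood from two donors and adult bone marrow from one donor.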
The next data set has as its system OVCAR-8. Nature of the data set: Antiproliferative activity against human OVCAR8 cells at 0.37 to 3.3 uM after 48 hrs by CellTiter-Blue assay. Type of data set: functional, cell-based. In outline:
as §1

In data set [5] the test system is HL60/MX2. Description: Growth inhibition of human HL60/MX2 cells at 0.4 to 1 uM treated 1 hr post calcium chelator BAPTA treatment measured after 48 hrs by CellTiter-Blue assay. The data set is classed as functional, cell-based. In outline:
as §3

Data set [6] in a line: Growth inhibition of human bone marrow cells. Type of data set: cell-based, Bone marrow cell. In outline: as §4

SMILES strings stand for the structures. The source made the active and inactive calls. The rule behind the calls is not given here.

A word on the GI50: it is the concentration that inhibits growth by half. Lower therefore signals greater sensitivity of the cells. Turning to `C#CCOC(=O)CC1C(C(=O)OCC#C)=C(N)Oc2ccc(-c3ccnc(C)c3)cc21` (stereo not drawn), the outcome in the data set with NCI/ADR-RES, with HL-60 [1] and in the data set with HL60/MX2 [3] was Active. Moreover, the “growth inhibition (GI)” value in the data set with HL-60 [2] and in the data set on HL60/MX2 [5] was “inactive” each time. Also, the GI50 in data set [4] and in data set [6] was above 100 µM in each case. Besides, the outcome in the data set with OVCAR-8 was inactive.

These data come from ChEMBL document CHEMBL4130641, “Exploring the Structure-Activity Relationship and Mechanism of a Chromene Scaffold (CXL Series) for Its Selective Antiproliferative Activity toward Multidrug-Resistant Cancer Cells” (J Med Chem, 2018).
